Assay results as given in ChEMBL document CHEMBL5550111, “Design, synthesis and biological evaluation of aryloxy thiophosphoramidate triesters of anticancer nucleoside analogues” (Bioorg Med Chem, 2024).
pIC50: −log10 of the molar value.

How the values were obtained:
[1] = test system: HepG2; assay: Cytotoxicity against human HepG2 cells assessed as inhibition of cell viability incubated for 72 hrs by MTS assay; assay type: functional, cell-based; settings: HepG2, 72 h
In short: (§1)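 Cells seeded at 0.5 to 100 × 10^3 per well the day before treatment, then exposed for 72 h to 9 serial concentrations (3.16-fold dilutions, top 198 μM), in duplicate. MTS added for a final 4 h at 37 °C and absorbance read. IC50 is the concentration giving 50% loss of viability. MI% is the maximum inhibition over the tested range.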

[2] = test system: PC-3; assay: Cytotoxicity against human PC-3 cells assessed as inhibition of cell viability incubated for 72 hrs by MTS assay; assay type: functional, cell-based; settings: PC-3, 72 h; in short: as §1
[3] = test system: HT-29; assay: Cytotoxicity against human HT-29 cells assessed as maximum inhibition of cell viability upto 198 uM incubated for 72 hrs by MTS assay relative to control; assay type: functional; settings: up to 198 µM
In short: (§2)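 Cells seeded at 0.5 to 100 × 10^3 per well the day before drug addition, then exposed to compound for 72 h. MTS added afterwards, with a further 4 h at 37 °C, and absorbance read. Tested in duplicate at 9 serial 3.16-fold dilutions, top concentration 198 μM. MI% is the maximum inhibition of viability across the tested range.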

[4] = test system: BXPC-3; assay: Cytotoxicity against human BXPC-3 cells assessed as inhibition of cell viability incubated for 72 hrs by MTS assay; assay type: functional, cell-based; settings: BXPC-3, 72 h; in short: as §1
[5] = test system: SK-MES-1; assay: Cytotoxicity against human SK-MES-1 cells assessed as inhibition of cell viability incubated for 72 hrs by MTS assay; assay type: functional, cell-based; settings: SK-MES-1, 72 h; in short: as §1
[6] = test system: MDA-MB-231; assay: Cytotoxicity against human MDA-MB-231 cells assessed as maximum inhibition of cell viability upto 198 uM incubated for 72 hrs by MTS assay relative to control; assay type: functional; settings: up to 198 µM; in short: as §2
[7] = test system: PANC-1; assay: Cytotoxicity against human PANC-1 cells assessed as maximum inhibition of cell viability upto 198 uM incubated for 72 hrs by MTS assay relative to control; assay type: functional; settings: up to 198 µM; in short: as §2
[8] = test system: A2780; assay: Cytotoxicity against human A2780 cells assessed as maximum inhibition of cell viability upto 198 uM incubated for 72 hrs by MTS assay relative to control; assay type: functional; settings: up to 198 µM; in short: as §2
[9] = Cytotoxicity against human T24/83 cells assessed as inhibition of cell viability incubated for 72 hrs by MTS assay; assay type: functional, cell-based; settings: T24/83, 72 h; in short: as §1
[10] = test system: OVCAR-3; assay: Cytotoxicity against human OVCAR-3 cells assessed as maximum inhibition of cell viability upto 198 uM incubated for 72 hrs by MTS assay relative to control; assay type: functional; settings: up to 198 µM; in short: as §2
[11] = test system: BXPC-3; assay: Cytotoxicity against human BXPC-3 cells assessed as maximum inhibition of cell viability upto 198 uM incubated for 72 hrs by MTS assay relative to control; assay type: functional; settings: up to 198 µM; in short: as §2
[12] = test system: HT-29; assay: Cytotoxicity against human HT-29 cells assessed as inhibition of cell viability incubated for 72 hrs by MTS assay; assay type: functional, cell-based; settings: HT-29, 72 h; in short: as §1
[13] = test system: HepG2; assay: Cytotoxicity against human HepG2 cells assessed as maximum inhibition of cell viability upto 198 uM incubated for 72 hrs by MTS assay relative to control; assay type: functional; settings: up to 198 µM; in short: as §2
[14] = test system: PANC-1; assay: Cytotoxicity against human PANC-1 cells assessed as inhibition of cell viability incubated for 72 hrs by MTS assay; assay type: functional, cell-based; settings: PANC-1, 72 h; in short: as §1
[15] = test system: MDA-MB-231; assay: Cytotoxicity against human MDA-MB-231 cells assessed as inhibition of cell viability incubated for 72 hrs by MTS assay; assay type: functional, cell-based; settings: MDA-MB-231, 72 h; in short: as §1
[16] = test system: A2780; assay: Cytotoxicity against human A2780 cells assessed as inhibition of cell viability incubated for 72 hrs by MTS assay; assay type: functional, cell-based; settings: A2780, 72 h; in short: as §1
[17] = test system: MIA PaCa-2; assay: Cytotoxicity against human MIA PaCa-2 cells assessed as inhibition of cell viability incubated for 72 hrs by MTS assay; assay type: functional, cell-based; settings: MIA PaCa-2, 72 h; in short: as §1
[18] = test system: RT112/84; assay: Cytotoxicity against human RT112/84 cells assessed as maximum inhibition of cell viability upto 198 uM incubated for 72 hrs by MTS assay relative to control; assay type: functional; settings: up to 198 µM; in short: as §2
[19] = test system: COLO 205; assay: Cytotoxicity against human COLO 205 cells assessed as inhibition of cell viability incubated for 72 hrs by MTS assay; assay type: functional, cell-based; settings: COLO 205, 72 h; in short: as §1
[20] = test system: OVCAR-3; assay: Cytotoxicity against human OVCAR-3 cells assessed as inhibition of cell viability incubated for 72 hrs by MTS assay; assay type: functional, cell-based; settings: OVCAR-3, 72 h; in short: as §1
[21] = test system: SK-MES-1; assay: Cytotoxicity against human SK-MES-1 cells assessed as maximum inhibition of cell viability upto 198 uM incubated for 72 hrs by MTS assay relative to control; assay type: functional; settings: up to 198 µM; in short: as §2
[22] = test system: RT112/84; assay: Cytotoxicity against human RT112/84 cells assessed as inhibition of cell viability incubated for 72 hrs by MTS assay; assay type: functional, cell-based; settings: RT112/84, 72 h; in short: as §1
[23] = test system: MIA PaCa-2; assay: Cytotoxicity against human MIA PaCa-2 cells assessed as maximum inhibition of cell viability upto 198 uM incubated for 72 hrs by MTS assay relative to control; assay type: functional; settings: up to 198 µM; in short: as §2
[24] = test system: PC-3; assay: Cytotoxicity against human PC-3 cells assessed as maximum inhibition of cell viability upto 198 uM incubated for 72 hrs by MTS assay relative to control; assay type: functional; settings: up to 198 µM; in short: as §2
[25] = test system: COLO 205; assay: Cytotoxicity against human COLO 205 cells assessed as maximum inhibition of cell viability upto 198 uM incubated for 72 hrs by MTS assay relative to control; assay type: functional; settings: up to 198 µM; in short: as §2

SMILES: Nc1ccn([C@@H]2O[C@H](CO)[C@@H](O)C2(F)F)c(=O)n1 [GEMCITABINE]
- pIC50 [1]: 4.78
- pIC50 [2]: 6.34
- Imax [3]: 64%
- pIC50 [4]: 5.74
- pIC50 [5]: 5.91
- Imax [6]: 74%
- Imax [7]: 43%
- Imax [8]: 85%
- pIC50 [9]: > 7.70
- Imax [10]: 35%
- Imax [11]: 79%
- pIC50 [12]: 7.15
- Imax [13]: 53%
- pIC50 [14]: 6.17
- pIC50 [15]: 5.43
- pIC50 [16]: 6.49
- pIC50 [17]: 7.40
- Imax [18]: 88%
- pIC50 [19]: 6.96
- pIC50 [20]: 4.17
- Imax [21]: 88%
- pIC50 [22]: 5.91
- Imax [23]: 68%
- Imax [24]: 61%
- Imax [25]: 86%
